Assay results published in ChEMBL document CHEMBL2440054, “Largazole Arrests Cell Cycle at G1 Phase and Triggers Proteasomal Degradation of E2F1 in Lung Cancer Cells” (ACS Med Chem Lett, 2013).
Activity calls are given as the source filed them. No cut-off for these calls is given here.

Experiments:
[1] = Cytotoxicity against human 95-D cells after 48 hrs by CCK-8 assay; assay type: functional, cell-based
Procedure, shortened: (§1)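 Cells treated with a range of largazole concentrations for 48 h. Proliferation read by CCK-8 assay; IC50 derived from the concentration series.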

[2] = biological target: Transcription factor E2F1 (Homo sapiens) (UniProt Q01094); assay: Induction of E2F1 degradation in human A549 cells at 0.1 uM after 12 hrs by Western blotting analysis in presence of proteasome inhibitor bortezomib; assay type: cell-based
Procedure, shortened: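 A549 cells pretreated 2 h with bortezomib (100 nM) or MG-132 (10 μM), then given largazole 0.1 μM for a further 12 h. Lysates Western blotted for E2F1.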

[3] = biological target: T1, Retinoblastoma-associated protein (Homo sapiens) (UniProt P06400); assay: Dephosphorylation of Rb in human A549 cells assessed as increase in Rb-E2F1 interaction at 0.1 uM after 8 hrs by immunoprecipitation and Western blotting analysis; assay type: cell-based
T1 sequence (whole entry): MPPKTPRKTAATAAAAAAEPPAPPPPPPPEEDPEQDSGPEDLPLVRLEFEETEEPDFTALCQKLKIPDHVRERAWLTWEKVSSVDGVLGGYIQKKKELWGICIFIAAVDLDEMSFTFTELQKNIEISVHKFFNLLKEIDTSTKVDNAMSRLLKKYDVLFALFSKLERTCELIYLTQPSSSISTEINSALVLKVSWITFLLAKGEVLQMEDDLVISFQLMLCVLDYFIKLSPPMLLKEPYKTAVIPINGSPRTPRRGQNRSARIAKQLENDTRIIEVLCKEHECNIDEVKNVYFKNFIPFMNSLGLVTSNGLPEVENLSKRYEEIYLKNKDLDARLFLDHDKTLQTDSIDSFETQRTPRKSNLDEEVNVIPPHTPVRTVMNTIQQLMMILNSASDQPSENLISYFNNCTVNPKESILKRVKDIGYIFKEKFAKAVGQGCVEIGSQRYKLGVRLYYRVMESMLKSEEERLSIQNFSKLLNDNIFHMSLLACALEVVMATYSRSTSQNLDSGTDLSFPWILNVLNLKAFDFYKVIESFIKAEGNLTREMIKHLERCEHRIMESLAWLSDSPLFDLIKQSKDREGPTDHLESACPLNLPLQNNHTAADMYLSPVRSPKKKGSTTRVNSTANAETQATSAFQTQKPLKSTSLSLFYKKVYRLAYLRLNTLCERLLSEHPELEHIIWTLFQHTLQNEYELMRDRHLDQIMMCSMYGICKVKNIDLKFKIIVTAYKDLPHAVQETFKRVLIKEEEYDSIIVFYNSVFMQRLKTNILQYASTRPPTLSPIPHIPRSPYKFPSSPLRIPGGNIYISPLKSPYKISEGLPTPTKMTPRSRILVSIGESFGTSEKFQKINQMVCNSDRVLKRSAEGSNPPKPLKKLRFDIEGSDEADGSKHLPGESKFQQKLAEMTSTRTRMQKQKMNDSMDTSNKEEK
Procedure, shortened: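 A549 cells treated with 0.1 μM largazole for 8 h and lysed. Lysates immunoprecipitated, then Western blotted with the indicated antibodies.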

A549 [4] = assay: Upregulation of p27 protein expression in human A549 cells at 0.1 uM after 12 hrs by Western blotting analysis; assay type: functional, cell-based
Procedure, shortened: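 A549 cells exposed to 0.1 μM over a time course, then lysed and Western blotted for G1 regulators including p21 and p27.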

[5] = biological target: Transcription factor E2F1 (Homo sapiens) (UniProt Q01094); assay: Induction of E2F1 degradation in human 16HBE cells at 0.1 uM after 12 to 24 hrs by Western blotting analysis; assay type: cell-based
Procedure, shortened: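 Each cell line (16-HBE, 95D, L78, H1975, H460) treated with 0.1 μM largazole for indicated times. Lysates Western blotted for E2F1.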

[6] = biological target: Histone deacetylase 1 (Homo sapiens) (UniProt Q13547); details: 16HBE, 0.1 uM
NCI-H460 [7] = assay: Cytotoxicity against human NCI-H460 cells assessed as inhibition of colony formation pretreated for 24 hrs followed by seeding measured after 10 days by clonogenic assay; assay type: functional, cell-based
Procedure, shortened: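 Soft-agar clonogenic assay. Cells pretreated 24 h with largazole or DMSO, then seeded in 0.3% soft agar upper layer over 0.6% soft agar lower layer. Colonies counted by microscope after 10 days. Mean ± SD of three independent experiments.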

[8] = Cytotoxicity against human H466 cells after 48 hrs by CCK-8 assay; assay type: functional, cell-based; details: H466, 48 h; procedure, shortened: as §1
A549 [9] = assay: Downregulation of E2F1 protein expression in human A549 cells at 0.1 uM by Western blotting analysis; assay type: functional, cell-based; details: TDE = time-dependent effect
Procedure, shortened: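 A549 cells treated with 0.1 μM largazole over a time course, or with a range of concentrations for 12 h. Lysates Western blotted for E2F1.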

A549 [10] = assay: Effect on CDK4 protein expression in human A549 cells at 0.1 uM after 6 to 36 hrs by Western blotting analysis; assay type: functional, cell-based
Procedure, shortened: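 A549 cells exposed to 0.1 μM largazole over a time course, lysed, and Western blotted for cyclin D1, CDK2, CDK4, p21 and p27.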

[11] = Cytotoxicity against human GLC82 cells after 48 hrs by CCK-8 assay; assay type: functional, cell-based; details: GLC82, 48 h; procedure, shortened: as §1
[12] = biological target: Transcription factor E2F1 (Homo sapiens) (UniProt Q01094); assay: Inhibition of E2F1 in human A549 cells assessed as downregulation of PCNA gene expression at 0.1 uM after 6 to 36 hrs by RT-PCR analysis; assay type: cell-based
Procedure, shortened: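 A549 cells given 0.1 μM over a time course. RNA extracted and RT-PCR run with gene-specific primers. Bands quantified by densitometry and normalized to GAPDH.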

A549 [13] = assay: Downregulation of E2F1 in human A549 cell cytoplasm at 0.1 uM after 6 to 24 hrs by Western blotting analysis; assay type: functional, cell-based
Procedure, shortened: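 A549 cells exposed to 0.1 μM largazole for indicated times. Cytoplasmic and nuclear fractions separated, then Western blotted for E2F1.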

A549 [14] = assay: Cell cycle arrest in human A549 cells assessed as accumulation at G2 phase at 0.06 uM after 24 hrs by propidium iodide staining-based flow cytometric analysis (reference value: 3.7%); assay type: functional
A549 [15] = assay: Induction of apoptosis in human A549 cells assessed as increase in cleaved caspase-9 level at 0.1 uM after 48 hrs by Western blotting analysis; assay type: functional, cell-based
Procedure, shortened: (§2)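 A549 cells exposed to 0.1 μM for a time course, then lysed and Western blotted. Read-outs are pro- and cleaved caspase-9, pro- and active caspase-3, and cleaved PARP.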

NCI-H460 [16] = assay: Cell cycle arrest in human NCI-H460 cells assessed as accumulation at S phase at 0.1 uM after 24 hrs by propidium iodide staining-based flow cytometric analysis (reference value: 31.6%); assay type: functional
NCI-H460 [17] = assay: Cell cycle arrest in human NCI-H460 cells assessed as accumulation at G2 phase at 0.1 uM after 24 hrs by propidium iodide staining-based flow cytometric analysis (reference value: 9.5%); assay type: functional
A549 [18] = assay: Induction of apoptosis in human A549 cells assessed as increase in cleaved caspase-3 level at 0.1 uM after 48 hrs by Western blotting analysis; assay type: functional, cell-based; procedure, shortened: as §2
[19] = Cytotoxicity against human L78 cells after 48 hrs by CCK-8 assay; assay type: functional, cell-based; details: L78, 48 h; procedure, shortened: as §1
NCI-H460 [20] = assay: Cell cycle arrest in human NCI-H460 cells assessed as accumulation at G1 phase at 0.1 uM after 24 hrs by propidium iodide staining-based flow cytometric analysis (reference value: 58.9%); assay type: functional

Transcription factor E2F1 (Homo sapiens), sequence (Q01094 whole entry): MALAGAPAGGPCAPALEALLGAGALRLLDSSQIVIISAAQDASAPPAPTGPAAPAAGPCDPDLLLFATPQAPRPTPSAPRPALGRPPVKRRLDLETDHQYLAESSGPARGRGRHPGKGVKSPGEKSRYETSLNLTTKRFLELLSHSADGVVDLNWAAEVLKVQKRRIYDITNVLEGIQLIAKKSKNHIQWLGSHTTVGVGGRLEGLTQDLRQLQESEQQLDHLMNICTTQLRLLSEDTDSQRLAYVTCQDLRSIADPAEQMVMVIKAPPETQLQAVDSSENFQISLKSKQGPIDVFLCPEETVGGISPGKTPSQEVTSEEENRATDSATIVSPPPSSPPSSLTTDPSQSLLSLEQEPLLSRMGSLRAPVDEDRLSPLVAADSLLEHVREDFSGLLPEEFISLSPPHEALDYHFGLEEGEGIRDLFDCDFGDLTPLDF
Histone deacetylase 1 (Homo sapiens), sequence (Q13547 whole entry): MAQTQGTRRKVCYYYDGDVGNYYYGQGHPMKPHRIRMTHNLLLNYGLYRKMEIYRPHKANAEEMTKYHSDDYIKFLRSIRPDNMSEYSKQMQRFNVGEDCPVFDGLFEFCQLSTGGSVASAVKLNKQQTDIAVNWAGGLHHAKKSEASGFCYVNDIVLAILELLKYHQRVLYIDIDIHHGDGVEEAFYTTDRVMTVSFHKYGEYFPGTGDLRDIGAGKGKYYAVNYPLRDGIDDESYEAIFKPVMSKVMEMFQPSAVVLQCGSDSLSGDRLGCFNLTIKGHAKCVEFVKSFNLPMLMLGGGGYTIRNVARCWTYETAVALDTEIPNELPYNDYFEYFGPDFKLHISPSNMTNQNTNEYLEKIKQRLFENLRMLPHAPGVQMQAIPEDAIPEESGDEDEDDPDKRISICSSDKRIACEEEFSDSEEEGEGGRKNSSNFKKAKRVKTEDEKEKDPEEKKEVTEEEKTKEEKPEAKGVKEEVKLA

In the case of CCCCCCCC(=O)SCC/C=C/[C@@H]1CC(=O)NCc2nc(cs2)C2=N[C@@](C)(CS2)C(=O)N[C@@H](C(C)C)C(=O)O1 [LARGAZOLE], the IC50 [1] is reported as 0.42 µM, the Activity [2] is reported as “inactive” and the Activity [3] is reported as “Active”. The Activity (A549 [4]) was “Active”, the Activity [5] was “inactive” and the inhibition [6] was “Active”. For the same compound, the inhibition (NCI-H460 [7]) was “Dose-dependent effect”, the IC50 [8] was 0.52 µM and the Activity (A549 [9]) was “tde”. For the same compound, the Activity (A549 [10]) was “inactive”, the IC50 [11] was 0.19 µM and the inhibition [12] was “Active”. The Activity (A549 [13]) was “Active”, the Activity (A549 [14]) was 3.1% and the Activity (A549 [15]) was “Active”. For the same compound, the Activity (NCI-H460 [16]) was 10.6%, the Activity (NCI-H460 [17]) was 5.3% and the Activity (A549 [18]) was “Active”. It also gave an IC50 [19] of 0.57 µM and an Activity (NCI-H460 [20]) of 84.1%.
